# hERG protect = compounds protecting human hERG from proarrhythmic drug block | Q12809 | CHO-hERG, FluxOR thallium flux, dofetilide IC70 present | activation (rescue from dofetilide block), less the hit threshold, % at 10 µM | 0.51% of 310,000 active | AID 1511;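 active = activation above the mean of controls blocked by dofetilide plus 5 SD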;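 note: thallium influx through hERG after potassium depolarization seen as dye fluorescence rise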
# KCNQ1 inh = blocks the human KCNQ1 potassium channel; CHO-K1 KCNQ1, FluxOR thallium flux fluorescence; stronger effect = higher value; B-score at 10 µM; 1.3% of 310,000 active;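 active = compounds whose thallium flux B-score, printed positive for inhibition, exceeds three library SD while starting fluorescence stays within three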;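 note: channel opened by potassium depolarization with thallium stimulus after 20 min compound exposure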
# Target sequence (P51787 whole entry, looked up): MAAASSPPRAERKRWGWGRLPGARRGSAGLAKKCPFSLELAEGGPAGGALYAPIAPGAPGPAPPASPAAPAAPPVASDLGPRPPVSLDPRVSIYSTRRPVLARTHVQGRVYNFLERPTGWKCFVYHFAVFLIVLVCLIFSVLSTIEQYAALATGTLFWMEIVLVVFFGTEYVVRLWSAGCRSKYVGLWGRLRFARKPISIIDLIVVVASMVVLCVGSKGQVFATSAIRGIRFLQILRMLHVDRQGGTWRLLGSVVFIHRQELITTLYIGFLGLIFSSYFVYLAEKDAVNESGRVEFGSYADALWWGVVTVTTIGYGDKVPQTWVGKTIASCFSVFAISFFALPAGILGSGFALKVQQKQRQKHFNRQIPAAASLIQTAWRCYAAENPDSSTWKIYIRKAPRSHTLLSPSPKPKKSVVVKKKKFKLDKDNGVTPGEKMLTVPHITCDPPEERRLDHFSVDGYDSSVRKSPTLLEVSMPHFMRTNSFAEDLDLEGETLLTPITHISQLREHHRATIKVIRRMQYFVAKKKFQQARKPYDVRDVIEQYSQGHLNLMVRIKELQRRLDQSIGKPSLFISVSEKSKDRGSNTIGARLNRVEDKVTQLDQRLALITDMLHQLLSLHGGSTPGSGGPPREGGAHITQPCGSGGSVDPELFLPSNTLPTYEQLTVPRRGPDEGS
# KCNQ1 act = potentiates or activates the human KCNQ1 potassium channel. CHO-K1 KCNQ1, thallium flux FluxOR fluorescence; stronger effect = higher value. B-score at 10 µM. 0.35% of 310,000 active. AID 2648;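 active = fluorescence ratio B-score, a plate-corrected score, at least three library SD, with initial intensity B-score within 5 SD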
#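 Assay system: CHO-K1 cells stably expressing KCNQ1; Medium: assay buffer with matched DMSO; Also added: K+/Tl+ depolarizing stimulus; Dosing: single dose; Timing: dye 90 min, compound 20 min, room temperature; Measured by: kinetic FluxOR thallium fluorescence, 10-s 1-Hz baseline, 110-s post-stimulus read; Read-out: peak-minus-minimum fluorescence over initial fluorescence, negative-control normalized, B-scored.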
# Kir21 inh = Kir2.1 (mouse) channel inhibition; 0.85% of 310,000 active; B-score at 10 µM; HEK293-Kir2.1, FluxOR thallium flux fluorescence; stronger effect = lower value; P35561; AID 1672;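 active = fluorescence ratio B-score at or below minus 3 SD of library scores, with starting-brightness B-score within 2 SD, cut at about -4.2 in these data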;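 note: channel flux triggered by added potassium and thallium sulfate stimulus; B-score of peak minus minimum fluorescence over baseline after thallium stimulus; more negative B-score means stronger Kir2.1 block with less thallium influx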
# KCNK3 block = human KCNK3 channel inhibition, primary screen | O14649 | CHO-KCNK3 thallium flux, FluxOR fluorescence; stronger effect = lower value | B-score at 10 µM | 0.84% of 340,000 active | AID 602410;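 active = B-score under library mean minus 4 SD, starting fluorescence ratio at most library mean plus 5 SD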;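 note: more negative B-score means stronger inhibition of thallium flux through KCNK3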
# KCNK9 block = human KCNK9 channel inhibition | HEK293 KCNK9, FluxOR thallium flux fluorescence; stronger effect = lower value | B-score at 10 µM | 1.2% of 310,000 active | AID 488922;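 active = ratio B-score over 3 SD below the library mean, with starting fluorescence within 5 SD of its mean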;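 note: negative B-score means less thallium flux so channel inhibition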
# KCNK9 inh conf = human KCNK9 inhibitor confirmation. shares compounds with KCNK9 block. HEK293 KCNK9 cells, FluxOR thallium flux fluorescence. AID 492992. inhibition, % at 10 µM. 43% of 4,900 active;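 active = thallium signal inhibited by more than 5 SD of the compound-free buffer control wells, on both duplicate plates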;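 note: 0% = assay buffer control wells without compound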
# Kir21 sel = tests whether KCNK9 modulators also affect mouse Kir2.1; shares compounds with KCNK9 block; Kir2.1 cells, FluxOR thallium flux fluorescence; inhibition, % at 10 µM; 4% of 4,900 active;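 active = thallium signal drop more than 5 SD beyond the mean of the no-compound control wells, seen in both duplicate plates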;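 note: signal is fluorescence rise after thallium addition divided by baseline fluorescence; plate controls were assay buffer only for no effect and full block by chlorpromazine control for full effect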
# HEK293 Tl ctr = second counter-screen for KCNK9 modulators: effect in non-induced cells; shares compounds with KCNK9 block; inhibition, % at 10 µM; 40% of 4,900 active; non-induced KCNK9-HEK293, FluxOR thallium flux;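 active = thallium signal drop beyond 5 SD of the untreated control mean, on both duplicate plates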;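 note: plate controls were buffer only IC0 wells for no effect and SID17386958 at its maximal inhibitory level for full effect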
# The depositor's hits bear a star; i = inactive; x = no result shown. An excerpt weighted towards active compounds, which were near 3.7% of everything screened.
SMILES,hERG protect,KCNQ1 inh,KCNQ1 act,Kir21 inh,KCNK3 block,KCNK9 block,KCNK9 inh conf,Kir21 sel,HEK293 Tl ctr
O=C(OCCCOC(=O)c1ccc(Br)o1)c1ccc(Br)o1,-10,i,i,-0.94,i,i,x,x,x
COc1ccc(NC(=O)CN2CCN(CC(=O)Nc3cc(OC)cc(OC)c3)CC2)cc1,x,x,x,x,i,x,x,x,x
Cc1ccc(NNC(=O)c2cc(C(C)(C)C)nn2Cc2ccccc2)cc1,-10,i,i,-1.8,i,i,x,x,x
CCN1CCN(Cc2ccc(NC(=O)c3cc(NC(=O)c4cc5cccc(OC)c5o4)cc(OC)c3)cc2C(F)(F)F)CC1,-33,i,i,0,i,i,x,x,x
Cc1ccc2c(c1)N(C(=O)CCC(=O)Nc1ccccc1Br)CC(C)O2 (stereo not drawn),-8,i,i,-0.03,i,i,i,i,i
CC(C)C(C)NC(=O)COc1ccc(OCc2ccccc2)cc1 (stereo not drawn),-11,i,i,1.8,i,i,x,x,x
CCc1cc(C(=O)N2CCCC(N3CCN(c4cccc(C(F)(F)F)c4)CC3)C2)n(C)n1 (stereo not drawn),-9,i,i,1.5,i,i,i,i,i
CC(C)CC(=O)NC(=S)Nc1nc(-c2ccc(Cl)cc2)cs1,-4,i,i,-0.9,i,i,x,x,x
O=C(CSc1nc2ccccc2o1)Nc1ccccc1N1CCCCCC1,-15,i,i,-3.3,i,-11*,61%*,40%*,41%*
CCn1nnnc1SCC(=O)NC1Cc2ccccc2C1,-1,i,i,-2,i,i,x,x,x
CCc1ccc(C2CC(=O)N3CN(c4ccccc4)CSC3=C2C#N)cc1 (stereo not drawn),-2,i,i,-0.36,i,i,x,x,x
Cc1nc(NC(=O)c2ccccc2)sc1-c1csc(NCCc2ccccc2)n1,-7,i,i,1.4,i,-8.7*,32%*,i,i
O=C(Nc1ccccc1C(=O)Nc1ccccn1)c1cc(F)c(F)cc1Cl,-3,i,i,-0.04,i,i,x,x,x
COc1cc(C(=O)NC(=S)Nc2ccccc2N2CCCC2)cc(OC)c1OC,-11,i,i,-0.27,i,i,i,i,i
O=C(C1CCN(S(=O)(=O)c2ccc(Br)s2)CC1)N1CCc2ccccc21,-11,i,i,0.31,i,i,i,i,i
COc1ccc(CCCc2nnc(SCC(=O)Nc3cccc(C)c3)o2)cc1,-4,i,i,-0.16,i,i,i,i,i
CCOC(=O)[C@H]1[C@H]2COc3ccc(Br)cc3[C@H]2N2C(=O)CN(Cc3ccc(C)cc3)C(=O)[C@@]12C,x,x,x,x,i,x,x,x,x
O=C(c1cccc2c1-c1ccccc1C2)N1CCCCC1,-5,i,i,1.3,i,i,x,x,x
NC(=O)c1ncn([C@@H]2O[C@H](CNCc3cccn3-c3ccncc3)[C@@H](O)[C@H]2O)n1,x,x,x,x,i,x,x,x,x
COc1ccc(CCC(=O)N2CCN(c3cccc(C)c3C)CC2)cc1,-13,i,i,-2.1,i,i,i,i,i
COC(=O)c1nn(-c2ccccc2)c(Cl)c1/C=N/O,-20,i,i,1.7,i,i,x,x,x
N#Cc1c(Nc2ccc(Cl)cc2)s[nH]c1=O,-8,i,i,-0.03,i,i,i,i,i
COc1ccc(OC)c(S(=O)(=O)N2CCC(C(=O)Nc3cc(C)ccc3C)CC2)c1,-2,i,i,-0.85,i,-10*,i,i,i
O=C(CCN1C(=O)/C(=C/c2ccccc2Cl)SC1=S)NC1C=CS(=O)(=O)C1 (stereo not drawn),-7,i,i,0.77,i,i,x,x,x
COCCn1c(SCc2cccc([N+](=O)[O-])c2)nc2ccccc2c1=O,-7,i,i,1.4,i,-8.8*,64%*,i,30%*
SMILES,hERG protect,KCNQ1 inh,KCNQ1 act,Kir21 inh,KCNK3 block,KCNK9 block,KCNK9 inh conf,Kir21 sel,HEK293 Tl ctr
CN1CSC2=C(C#N)C(c3cccc(OCc4ccccc4)c3)CC(=O)N2C1 (stereo not drawn),-7,i,i,0.26,i,i,i,i,i
CCOc1ccc(C(=O)CCC(=O)N(CC)CC(=O)NCc2ccc(Cl)cc2)cc1,-7,i,i,-0.02,i,i,x,x,x
CN=C1N(C)C[C@@H]2[C@@H]3C(=O)N(C)C(=O)[C@@H]3[C@](Cc3ccccc3)(C(=O)OC)N12,x,x,x,x,i,x,x,x,x
CC(=O)c1c(C(C)=O)c(C)n(-c2cccc([N+](=O)[O-])c2)c1C,-2,i,i,-1.1,i,i,x,x,x
Cc1ccc(OCC(=O)Nc2cc(NC(=O)COc3ccc(C)c(C)c3)cc(C(=O)O)c2)cc1C,-5,i,i,1.2,i,i,i,i,i
Cc1ccc(C)c(C(=O)COC(=O)C2CCN(c3ccc(C(F)(F)F)cn3)CC2)c1,-11,i,i,1.5,i,i,i,i,i
Cc1ccc(CSc2nnc(C(F)(F)F)n2Cc2ccc(F)cc2)cc1,-8,i,i,-1.2,i,-9.6*,29%*,i,39%*
Cc1onc(-c2ccccc2Cl)c1C(=O)NC(=S)NCc1cccnc1,-12,i,i,-0.92,i,i,i,i,i
COc1ccc(Oc2nc(-c3ccccc3)ncc2C(=O)O)cc1,-3,i,i,-0.02,i,i,x,x,x
CCOC(=O)c1nc(Nc2cc(Cl)ccc2OC)c2ccccc2n1,-3,i,i,-1.2,i,-13*,46%*,i,i
O=C(CSc1nc2ccccc2c(=O)n1-c1ccc(F)cc1)NC1CCS(=O)(=O)C1 (stereo not drawn),x,x,x,x,i,x,x,x,x
Cc1cc(S(=O)(=O)N2CCCCCC2)c(Cl)cc1Cl,-14,i,i,0.99,i,i,i,i,i
Cc1ccc(-c2[nH]c3ccccc3c2SCCNC(=O)c2cc3ccccc3oc2=O)cc1,-12,6*,i,0.29,i,i,i,i,i
O=c1c2c(ncn2C2CCCC2)n(Cc2ccccc2)c(=O)n1CCOc1ccccc1,-2,i,i,-1.4,i,i,i,i,i
